Test results reported in the EternaBench riboswitch data.

System: MS2 coat protein
Assay: apparent Kd, MS2 coat protein; higher = weaker binding; RNA-MaP array; FMN 200 µM where present
Procedure, shortened: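 Designs on Illumina sequencing-chip clusters, transcribed by stalled E. coli RNA polymerase, were exposed to SNAP-549-labelled MS2 coat protein in doubling steps from 0.7 or 1.5 nM up to 3 µM, without and then with constant ligand. The buffer held 100 mM Tris-HCl pH 7.5, 80 mM KCl, 4 mM MgCl2, BSA, DTT, yeast tRNA and Tween-20. Apparent Kd values are medians of filtered per-cluster binding-curve fits to green signal normalised to red-channel RNA signal and control-cluster median Fmax.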

[1] = designed as: OFF switch for flavin mononucleotide, no ligand
[2] = ligand present: flavin mononucleotide, designed as: OFF switch for flavin mononucleotide
[3] = designed as: ON switch for flavin mononucleotide, no ligand
[4] = ligand present: flavin mononucleotide, designed as: ON switch for flavin mononucleotide

Sequence	apparent Kd [1] [nM]	apparent Kd [2] [nM]	apparent Kd [3] [nM]	apparent Kd [4] [nM]
CAAAUUAGCGAGAAGGAGCGCCCGUAGGUACAUGAGGAUCACCCAUGUCCUUUGUGCUCUACGCGCUAGGAUAUCGAUAAACAG	12.8	99.4		
CAAGGUACCCAAGGAUAUCCUCACAUGAGGAUCACCCAUGUGUCAGCAAAAGGAGAAGGUGGGUGAAGCUGUCUGCACGCCAAG			53.3	4.53
CAAUUGGCACAGAAGGGUGACAUGAGGAUCACCCAUGUAGCGUGGUACUCAGGAGGAACCACGCCACAGGAUAUGUGCCGGCAC			44.5	123
CAAUUUAUGUCAGGAUAUACAAUACAAUGAUUAGUAGAAGGGAUUAAUACAUGAGGAUCACCCAUGUCAUGUGUCAUCGUAACC	22.3	17.4		
CAAUUUAUGUCAGGAUAUACAAUACAAUGAUUAGUAGAAGGGAUUAAUACAUGAGGAUCACCCAUGUCAUGUGUCAUCGUGCCC	24	20.7		
CACACAUGUGGAGGAUAUGUAGUUAACAUAAGCGCAGAAGGCCACAUGAGGAUCACCCAUGUCCGGCAUUAGCCGAUGUUGAUC	108	397		
CACAUGUGAGGAUAUGUACGAGGCCCGGACGGGUCUCGCAGGCAGAAGGCACAUGAGGAUCACCCAUGUGACCG	23.9	66.7		
CACCGGCCCUAUAUGUUCUAGACAUGAGGAUCACCCAUGUAUAGAAGGGUCUUCGCGAAACGCAGACAGGAUAUGUACAGGAGU	6.08	9.13		
CACCGUUAACUAGGAUAUAGUACAUGAGGAUCACCCAUGUAAUAAAUGAGAAUUUCGGAUGUAUGCUAGAAGGAGUAAAUCGGC	62.8	64.4		
CACUCACAUGAGGAUCACCCAUGUCCUAGCAGGUCAGGAUAUAGCUCGGAUGCGUUCAGUCUAGAAGGGACACGUU			156	111
CAGAAGUCAGGAUAUGCAUGGCGGGACUUGCGUCGUGGCGUGCAGAAGGGACAUGAGGAUCACCCAUGUGGAGU	173	251		
CAGAAGUCAGGAUAUGCUGCUCGUCACUUGCGUGAUGAGUAGCAGAAGGGACAUGAGGAUCACCCAUGUAAAGU	55.6	121		
CAGAGGAUGUAAGGAUAUCGUCAGGAUAACUGACGAGAAGGUACAUGAGGAUCACCCAUGUAUAUGAAAGAUAAUAAACCUCUG	13.5	18.8		
CAGAUAAAAGUGUGGUCGUCGACAUGAGGAUCACCCAUGUACGAGGAUAUGUAAUAUACGGUAUAGCAGAAGGCGUAUGGGUGU	74.6	103		
CAGAUUUGCUAGAAGGGUGACAUGAGGAUCACCCAUGUGCGGGCAGACCUAUCUUCAUGCCCGCCACAGGAUAUAGCAAUUUGC			36.6	17.9
CAGCAAAGGUAGAAGGCAGUACUGAUACAGUACUGAGGAUAUACAUGAGGAUCACCCAUGUAAAAAAGCUGGAAAUAAAUAAAA	7.39	10		
CAGCAAUGUAAGAAGGCUGCUCCGAUUAGGAGCAGAGGAUAUUACAUGAGGAUCACCCAUGUAUAAAAUAAUAGCUGAAAUAAU	6.37	7.69		
CAGCAAUGUAAGAAGGUAUUUAUUAUUAUAUUAUAAGGAUAUUACAUGAGGAUCACCCAUGUAUGAACCAAUAGCUGAAUUAUA	6.1	5.88		
CAGCGAAAGCUGAAUGUCGGAGCAGAGGAUAUUACAUGAGGAUCACCCAUGUAUGAACCAAAAUGUAAGAAGGCUGCUCCGACA	844	20.4		
CAGCGAAAGUAGAAGGCAGUACUGAUACAGUACUGAGGAUAUACAUGAGGAUCACCCAUGUCCUUCAGCUGGAAAUAAAUAAAA	5.9	50.9		
CAGCUGAAAGUCAGGAUAUCUAGAGCUUCGGCUCUAGAGAAGGGACAUGAGGAUCACCCAUGUGGUCACAGCUG	1420	149		
CAGCUUUACGAGGAUAUGGAAGGAGUCAACUUGCCAGAAGGUGUAACAUGAGGAUCACCCAUGUGGCCCGUGAC	66.1	69.4		
CAGGUAGACUGAGGAUAUACAAUAAACAGCUAGUCUAUCUAGCUGCCGACAUGAGGAUCACCCAUGUAGAAGGCAGUCUGCCUG	18.5	40		
